Legend:
Assay in all cases: NCI-60 single-dose antiproliferative screen
Format in all cases: cell-based
MOLT-4 = details: Homo sapiens, MOLT-4, 48 h, read-out: growth percent
How it was run: (§1)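 NCI-60 protocol. Lines were grown in RPMI 1640 with 5% FBS and 2 mM L-glutamine, plated and incubated 24 h at 37 °C; time-zero plates were TCA-fixed. The test compound was dissolved in DMSO, diluted in medium with 50 μg/mL gentamicin and given once at a final 10^-5 M (DMSO control) for 48 h. Cells were fixed with cold TCA (1 h, 4 °C) and stained with 0.4% SRB in 1% acetic acid for 10 min. Dye was dissolved in 10 mM Trizma base and read at 515 nm. Growth percent was calculated from time-zero, test and control ODs.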

RPMI-8226 = details: Homo sapiens, RPMI-8226, 48 h, read-out: growth percent
How it was run: as §1

EKVX = details: Homo sapiens, 48 h, read-out: growth percent
How it was run: as §1

HOP-62 = details: Homo sapiens, HOP-62, 48 h, read-out: growth percent
How it was run: as §1

HOP-92 = details: Homo sapiens, HOP-92, 48 h, read-out: growth percent
How it was run: as §1

NCI-H226 = details: Homo sapiens, NCI-H226, 48 h, read-out: growth percent
How it was run: as §1

NCI-H322M = details: Homo sapiens, 48 h, read-out: growth percent
How it was run: as §1

NCI-H460 = details: Homo sapiens, NCI-H460, 48 h, read-out: growth percent
How it was run: as §1

NCI-H522 = details: Homo sapiens, NCI-H522, 48 h, read-out: growth percent
How it was run: as §1

COLO205 = details: Homo sapiens, COLO 205, 48 h, read-out: growth percent
How it was run: as §1

HCT-15 = details: Homo sapiens, HCT-15, 48 h, read-out: growth percent
How it was run: as §1

SF-268 = details: Homo sapiens, SF-268, 48 h, read-out: growth percent
How it was run: as §1

SF-295 = details: Homo sapiens, SF-295, 48 h, read-out: growth percent
How it was run: as §1

SNB-19 = details: Homo sapiens, SNB-19, 48 h, read-out: growth percent
How it was run: (§2)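 Cells grown in RPMI 1640 with 5% FBS and 2 mM L-glutamine, plated and held 24 h at 37 °C; time-zero plates TCA-fixed. DMSO stocks were diluted in gentamicin-containing medium to a final 10^-5 M, with a DMSO-only control. Exposure 48 h, 5% CO2. Adherent cells TCA-fixed 1 h at 4 °C, stained with 0.4% SRB, solubilised in 10 mM Trizma base, read at 515 nm. Growth percent derived from ODtzero, ODtest and ODctrl.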

U251 = details: Homo sapiens, U-251, 48 h, read-out: growth percent
How it was run: as §2

LOX IMVI = details: Homo sapiens, 48 h, read-out: growth percent
How it was run: as §1

MALME-3M = details: Homo sapiens, 48 h, read-out: growth percent
How it was run: as §1

M14 = details: Homo sapiens, M14, 48 h, read-out: growth percent
How it was run: as §1

MDA-MB-435 = details: Homo sapiens, MDA-MB-435, 48 h, read-out: growth percent
How it was run: as §1

SK-MEL-5 = details: Homo sapiens, SK-MEL-5, 48 h, read-out: growth percent
How it was run: as §2

OVCAR-3 = details: Homo sapiens, OVCAR-3, 48 h, read-out: growth percent
How it was run: as §1

OVCAR-4 = details: Homo sapiens, OVCAR-4, 48 h, read-out: growth percent
How it was run: as §1

OVCAR-5 = details: Homo sapiens, OVCAR-5, 48 h, read-out: growth percent
How it was run: as §1

OVCAR-8 = details: Homo sapiens, OVCAR-8, 48 h, read-out: growth percent
How it was run: as §1

NCI/ADR-RES = details: Homo sapiens, 48 h, read-out: growth percent
How it was run: as §1

SK-OV-3 = details: Homo sapiens, SK-OV-3, 48 h, read-out: growth percent
How it was run: as §2

786-0 = details: Homo sapiens, 786-0, 48 h, read-out: growth percent
How it was run: as §1

CAKI-1 = details: Homo sapiens, CAKI-1, 48 h, read-out: growth percent
How it was run: as §1

RXF 393 = details: Homo sapiens, RXF 393, 48 h, read-out: growth percent
How it was run: as §1

SN12C = details: Homo sapiens, 48 h, read-out: growth percent
How it was run: as §2

TK-10 = details: Homo sapiens, TK-10, 48 h, read-out: growth percent
How it was run: as §2

UO-31 = details: Homo sapiens, UO-31, 48 h, read-out: growth percent
How it was run: as §2

DU-145 = details: Homo sapiens, DU-145, 48 h, read-out: growth percent
How it was run: as §1

HS 578T = details: Homo sapiens, 48 h, read-out: growth percent
How it was run: as §1

T-47D = details: Homo sapiens, T47D, 48 h, read-out: growth percent
How it was run: as §2

MDA-MB-468 = details: Homo sapiens, MDA-MB-468, 48 h, read-out: growth percent
How it was run: as §1

Row | SMILES | activity at 10 µM (MOLT-4) | activity at 10 µM (RPMI-8226) | activity at 10 µM (EKVX) | activity at 10 µM (HOP-62) | activity at 10 µM (HOP-92) | activity at 10 µM (NCI-H226) | activity at 10 µM (NCI-H322M) | activity at 10 µM (NCI-H460) | activity at 10 µM (NCI-H522) | activity at 10 µM (COLO205) | activity at 10 µM (HCT-15) | activity at 10 µM (SF-268) | activity at 10 µM (SF-295) | activity at 10 µM (SNB-19) | activity at 10 µM (U251) | activity at 10 µM (LOX IMVI) | activity at 10 µM (MALME-3M) | activity at 10 µM (M14) | activity at 10 µM (MDA-MB-435) | activity at 10 µM (SK-MEL-5) | further results
1 | COc1cc(CNC(=O)CCCC/C=C/C(C)C)ccc1OCc1cn(-c2ccc(C#N)cc2)nn1 [14j, (E)-N-(4-((1-(4-Cyanophenyl)-1H-1,2,3-triazol-4-yl)methoxy)-3-methoxybenzyl)-8-methylnon-6-enamide] | 88.4% | 65.4% | 90.8% | 103% | 80.5% | 100% | 95.3% | 93% | 88.2% | 117% | 83.5% | 90.9% | 102% | 81.9% | 91.2% | 78.2% | 102% | 95.3% | 108% | 87% | activity at 10 µM (OVCAR-3): 109%; activity at 10 µM (OVCAR-4): 94.9%; activity at 10 µM (OVCAR-5): 95.3%; activity at 10 µM (OVCAR-8): 63.3%; activity at 10 µM (NCI/ADR-RES): 79.7%; activity at 10 µM (SK-OV-3): 88.2%; activity at 10 µM (786-0): 91.7%; activity at 10 µM (CAKI-1): 74.6%; activity at 10 µM (RXF 393): 90.8%; activity at 10 µM (SN12C): 98.3%; activity at 10 µM (TK-10): 91.8%; activity at 10 µM (UO-31): 112%; activity at 10 µM (DU-145): 44.4%; activity at 10 µM (HS 578T): 95%; activity at 10 µM (T-47D): 76.8%; activity at 10 µM (MDA-MB-468): 74.9%
2 | COc1cc(CNC(=O)CCCC/C=C/C(C)C)ccc1OCc1cn(-c2ccccc2OC)nn1 [14l, (E)-N-(3-Methoxy-4-((1-(2-methoxyphenyl)-1H-1,2,3-triazol-4-yl)methoxy)benzyl)-8-methylnon-6-enamide] | 79.7% | 71.2% | 89.4% | 88.7% | 72.1% | 80.5% | 92.2% | 104% | 63.9% | 117% | 106% | 92.6% | 108% | 91.6% | 90.2% | 86.1% | 106% | 96.7% | 110% | 83.9% | activity at 10 µM (OVCAR-3): 103%; activity at 10 µM (OVCAR-4): 100%; activity at 10 µM (OVCAR-5): 113%; activity at 10 µM (OVCAR-8): 82.2%; activity at 10 µM (NCI/ADR-RES): 94.6%; activity at 10 µM (SK-OV-3): 99.8%; activity at 10 µM (786-0): 102%; activity at 10 µM (CAKI-1): 79.9%; activity at 10 µM (RXF 393): 101%; activity at 10 µM (SN12C): 98%; activity at 10 µM (TK-10): 90.2%; activity at 10 µM (UO-31): 105%; activity at 10 µM (DU-145): 83.1%; activity at 10 µM (HS 578T): 83%; activity at 10 µM (T-47D): 92.2%; activity at 10 µM (MDA-MB-468): 75.5%
3 | COc1cc(CNC(=O)CCCC/C=C/C(C)C)ccc1OCc1cn(-c2ccccc2F)nn1 [14i, (E)-N-(4-((1-(2-Fluorophenyl)-1H-1,2,3-triazol-4-yl)methoxy)-3-methoxybenzyl)-8-methylnon-6-enamide] | 90.9% | 81.3% | 79.1% | 85% | 78.7% | 81.3% | 90.2% | 104% | 77.5% | 116% | 96% | 95% | 99% | 84.8% | 93.1% | 87.1% | 108% | 96.8% | 101% | 91.5% | activity at 10 µM (OVCAR-3): 97.5%; activity at 10 µM (OVCAR-4): 84.2%; activity at 10 µM (OVCAR-5): 103%; activity at 10 µM (OVCAR-8): 94.5%; activity at 10 µM (NCI/ADR-RES): 89.8%; activity at 10 µM (SK-OV-3): 97.8%; activity at 10 µM (786-0): 97.2%; activity at 10 µM (CAKI-1): 90.6%; activity at 10 µM (RXF 393): 103%; activity at 10 µM (SN12C): 92.7%; activity at 10 µM (TK-10): 111%; activity at 10 µM (UO-31): 77.1%; activity at 10 µM (DU-145): 106%; activity at 10 µM (HS 578T): 87.7%; activity at 10 µM (T-47D): 83.1%; activity at 10 µM (MDA-MB-468): 92.8%

— article PMC9476207 (ACS Omega, 2022)
